pIC50: −log10 of the molar value. Active and inactive are the calls of the source.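 Rule for the calls: active = IC50 no more than ten times the top valid dose, with luminescence dropping as cells die; inconclusive = flat curve losing 30 to 70% of signal, or poor fit; inactive = the rest, including signal rises.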

Broadly, the IC50 is the concentration that gives 50% inhibition. The pIC50 is −log10 of the IC50, conventionally taken in molar units.

One assay concerns ldlA[mSR-BI] CHO cells viability, CellTiter-Glo ATP, 3 h. The assay is described as follows: cell viability loss over short exposure – CellTiter-Glo, 3 h, dry powder, cytotoxicity control for SR-BI HDL uptake inhibitor project, dose response (AID 540246).
Conditions: not given
The procedure, abridged:
(§1)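 Test system: ldlA[mSR-BI] cells, viability (cytotoxicity counter-screen); buffer or medium: Ham's F12 plus 10% FCS; incubation: 3 h compound treatment, 37 °C; measured by: luminescence from Cell Titer Glo luciferase reagent sensing cellular ATP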
(In general: In ATP-based viability assays light output follows the ATP content of the culture.)
As to `CCOC(=O)Nc1cccc(NC(=O)c2cc(OC)cc(OC)c2)c1`, the IC50 is > 35 µM (inactive).
For the compound `O=C(Nc1ccc(-c2nc3ccc(NC(=O)c4ccccc4)cc3[nH]2)cc1)c1ccccc1`, the pIC50 was 4.42.
On the same count and under the same terms, the value for `Cc1ccc2oc(-c3cccc(NC(=O)c4cc(-n5cnnc5)ccc4Cl)c3)nc2c1` was 4.50.
With `CCOc1ccccc1/C=C/c1onc(C)c1S(=O)(=O)N1CCC(C(=O)NC(C)(C)C)CC1`, the IC50 is > 35 µM (inactive).
For the compound `COc1ccc(-c2nnn(CC(=O)N(C3CCCCC3)C(C)C(=O)NC3CCCC3)n2)cc1OC` (configuration not stated), the IC50 was > 35 µM (inactive).
Regarding `C[C@H]1CN([C@@H](C)CO)C(=O)c2cccc(NC(=O)Nc3ccc(F)cc3)c2O[C@@H]1CN(C)Cc1ccc(Cl)c(Cl)c1`, the pIC50 is 4.32.
On the same count and under the same terms, the same measure for `C[C@H]1CN([C@@H](C)CO)C(=O)c2cccc(NC(=O)Nc3ccccc3)c2O[C@@H]1CN(C)Cc1ccc(Cl)c(Cl)c1`: 4.18.
`Cc1cc(C(=O)C(C)OC(=O)C2=NNC(=O)CC2)c(C)n1-c1ccc(OC(F)F)cc1` (configuration not stated): the IC50 is > 35 µM (inactive).
Take `O=C(Nc1cc(Cl)ccc1Cl)c1cc(Cl)ccc1NS(=O)(=O)c1ccc(Cl)c([N+](=O)[O-])c1`: the IC50 was > 35 µM (inactive).

Tested on in a further assay: not listed separately
The description is as above. To be noted: ldlA[mSR-BI] CHO cells viability, CellTiter-Glo ATP, 3 h; at 30 µM (top of the series). The procedure, abridged: as §1
As for `C[C@H]1CN([C@@H](C)CO)C(=O)c2cc(NC(=O)Cc3cn(C)c4ccccc34)ccc2O[C@H]1CN(C)S(=O)(=O)c1ccc(F)cc1`, the activity change, negative = cytotoxicity was -3.79% (inactive).

Staying with this assay, now noted: ldlA[mSR-BI] CHO cells viability, CellTiter-Glo ATP, 3 h; at 35 µM (top of the series).
Turning to `C[C@H](CO)N1C[C@H](C)[C@H](CN(C)S(=O)(=O)c2ccc(F)cc2)Oc2ccc(NC(=O)CCC(F)(F)F)cc2C1=O`, the activity change, negative = cytotoxicity was 0.245% (inactive).
On to `C[C@H](CO)N1C[C@H](C)[C@H](CN(C)S(=O)(=O)c2ccc(F)cc2)Oc2ccc(NC(=O)Cc3cn(C)c4ccccc34)cc2C1=O`, for which the activity change, negative = cytotoxicity is -7.27% (inactive).
For `O=C(Nc1ccc(-c2nc3ccc(NC(=O)c4ccc(Cl)cc4)cc3[nH]2)cc1)c1ccc(Cl)cc1`, the activity change, negative = cytotoxicity is 5.01% (inactive).
For `C[C@H](CO)N1C[C@H](C)[C@H](CN(C)S(=O)(=O)c2ccc(F)cc2)Oc2ccc(NC(=O)Cc3ccccc3)cc2C1=O`, the activity change, negative = cytotoxicity is 2.52% (inactive).
On the same count and under the same terms, the same measure for `O=C(Nc1cc(Cl)ccc1Cl)c1cc(Br)ccc1NS(=O)(=O)c1ccc(Cl)c([N+](=O)[O-])c1`: -7.81% (inactive).
Same read-out and setting: the value for `C[C@@H]1CN([C@H](C)CO)C(=O)Cc2cc(NC(=O)Cc3cn(C)c4ccccc34)ccc2O[C@H]1CN(C)S(=O)(=O)c1ccc(F)cc1` was -1% (inactive); that for `Cc1cc(C)c2c(c1)NC(c1cc3c(cc1Br)OCO3)C1CC=CC21` (configuration not stated) was -1.84% (inactive).

The record behind these values is PubChem BioAssay AID540246 (Broad Institute, 2011).
